Reference: ChEMBL document CHEMBL1133010, “Structure-function studies of polymyxin B nonapeptide: implications to sensitization of gram-negative bacteria” (J Med Chem, 2000)
In brackets after ≈: the same amount, converted by molar mass. One block for each compound: values may come before it.

Legend:
Type in all cases: functional
Escherichia coli [1] = assay: Antimicrobial activity against Escherichia coli (Escherichia coli)
Summary of the method: (§1)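 Clinical isolates grown on nutrient agar and kept at 4 °C. Overnight culture in isotonic sensitest broth (ISB) adjusted to 1 × 10^5 CFU/mL and inoculated into wells holding a 2-fold serial dilution (1000-0.5 µg/mL) of test agent in ISB. Incubated 20 h at 37 °C. MIC is the lowest concentration with no visible growth. 4-8 separate tests, varying by no more than one dilution.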

Klebsiella pneumoniae [2] = assay: Antimicrobial activity against Klebsiella pneumoniae (Klebsiella pneumoniae); summary of the method: as §1
Escherichia coli [3] = assay: Relative sensitizing activity against Escherichia coli was determined as a percent of pPMBN (50 ug/mL) as a control
Summary of the method: (§2)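 Clinical isolates at 1 × 10^5 CFU per well, in ISB with a 2-fold serial dilution (1000-0.5 µg/mL) of novobiocin. Peptide added at 50 µg/mL final. Incubated 20 h at 37 °C and read by visible growth. Sensitizing activity is the fold drop in novobiocin MIC with versus without peptide, expressed as percent of that given by 50 µg/mL pPMBN.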

Klebsiella pneumoniae [4] = assay: Relative sensitizing activity against Klebsiella pneumoniae was determined as a percent of pPMBN (50 ug/mL) as a control; summary of the method: as §2
Escherichia coli [5] = assay: Inhibitory concentration required to displace dansyl-PMBN (0.55 uM) from maximal specific binding to Escherichia coli LPS
Summary of the method: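 Fluorescence displacement assay. E. coli LPS (3 µg/mL, ~2 × 10^-7 M) in 5 mM HEPES pH 7.2 was pre-equilibrated with dansyl-PMBN (0.55 µM). Peptide was added stepwise at 5-min intervals from 1 × 10^-5 to 1 × 10^-3 M stocks. Fluorescence read at excitation 340 nm and emission 485 nm after each addition. Percent inhibition was plotted against concentration to give maximal and 50% displacement. 2-3 repeats.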

Escherichia coli [6] = assay: Minimal inhibitory concentration of compound required against Escherichia coli was evaluated; Inactive; summary of the method: as §1
Klebsiella pneumoniae [7] = assay: Minimal inhibitory concentration of compound required against Klebsiella pneumoniae was evaluated; Inactive; summary of the method: as §1
Pseudomonas aeruginosa = assay: Minimal inhibitory concentration of compound required against Pseudomonas aeruginosa was evaluated
Summary of the method: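 P. aeruginosa clinical isolate kept on nutrient agar at 4 °C. Overnight culture in isotonic sensitest broth adjusted to 1 × 10^5 CFU/mL and added to serial 2-fold dilutions (1000-0.5 µg/mL) of test agent in the same broth. MIC is the lowest concentration with no visible growth after 20 h at 37 °C. 4-8 separate tests, varying by no more than one dilution.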

Compound: CO[C@@H]1[C@@H](OC(N)=O)[C@@H](O)[C@H](Oc2ccc3c(O)c(NC(=O)c4ccc(O)c(CC=C(C)C)c4)c(=O)oc3c2C)OC1(C)C [NOVOBIOCIN]
MIC (Escherichia coli [1]): 125 µg/mL (≈ 204 µM)
MIC (Klebsiella pneumoniae [2]): 250 µg/mL (≈ 408 µM)
MIC (Escherichia coli [3]): 125 µg/mL
MIC (Klebsiella pneumoniae [4]): 62 µg/mL

Compound: CC(C)C[C@@H]1NC(=O)[C@H](Cc2ccccc2)NC(=O)[C@H](CCN)NC(=O)[C@@H](NC(=O)[C@H](CCN)NC(=O)[C@@H](N)[C@@H](C)O)CCNC(=O)[C@H]([C@@H](C)O)NC(=O)[C@H](CCN)NC(=O)[C@H](CCN)NC1=O
IC50 (Escherichia coli [5]; Escherichia coli): 8 µM

Compound: CC(C)C[C@@H]1NC(=O)[C@@H](Cc2ccccc2)NC(=O)[C@H](CCN)NC(=O)[C@@H](NC(=O)[C@H](CCN)NC(=O)[C@@H](N)[C@@H](C)O)CCNC(=O)[C@H]([C@@H](C)O)NC(=O)[C@H](CCN)NC(=O)[C@H](CCN)NC1=O (stereo in doubt; form 1) [listing 1 of 2 here]
IC50 (Escherichia coli [5]; Escherichia coli): 2.5 µM

Compound: CC(C)C[C@@H]1NC(=O)[C@@H](Cc2ccccc2)NC(=O)[C@H](CN)NC(=O)[C@@H](NC(=O)[C@H](CN)NC(=O)[C@@H](N)[C@@H](C)O)CNC(=O)[C@H]([C@@H](C)O)NC(=O)[C@H](CN)NC(=O)[C@H](CN)NC1=O
IC50 (Escherichia coli [5]; Escherichia coli): 30 µM

Compound: CC(C)C[C@@H]1NC(=O)[C@@H](Cc2ccccc2)NC(=O)[C@@H](NC(=O)[C@H](CCN)NC(=O)[C@H](CCN)NC(=O)[C@@H](N)[C@@H](C)O)CCNC(=O)[C@H]([C@@H](C)O)NC(=O)[C@H](CCN)NC(=O)[C@H](CCN)NC1=O
IC50 (Escherichia coli [5]; Escherichia coli): 15 µM

Compound: CC(C)C[C@@H]1NC(=O)[C@@H](Cc2ccccc2)NC(=O)[C@H](CCN)NC(=O)[C@@H](NC(=O)[C@H](CCN)NC(=O)[C@@H](N)[C@@H](C)O)CCNC(=O)[C@H]([C@@H](C)O)NC(=O)[C@H](CCN)NC(=O)[C@H](CCN)NC1=O (stereo in doubt; form 1) [listing 2 of 2 here]
MIC (Escherichia coli [6]): ≥ 1000 µg/mL
MIC (Klebsiella pneumoniae [7]): ≥ 1000 µg/mL
MIC (Pseudomonas aeruginosa): 8 µg/mL (≈ 8.31 µM)
Activity (Escherichia coli [3]): 100%
Activity (Klebsiella pneumoniae [4]): 100%

Now from value to compound:

IC50 (Escherichia coli [5]; Escherichia coli): 8 µM
Compound: CC(C)C[C@@H]1NC(=O)[C@@H](Cc2ccccc2)NC(=O)[C@H](CCN)NC(=O)[C@H](CCN)NC(=O)[C@@H](NC(=O)[C@@H](N)[C@@H](C)O)CCNC(=O)[C@H]([C@@H](C)O)NC(=O)[C@H](CCN)NC(=O)[C@H](CCN)NC1=O

IC50 (Escherichia coli [5]): 0.5 µM
Compound: POLYMYXIN B

IC50 (Escherichia coli [5]; Escherichia coli): 30 µM
Compound: CC(C)C[C@@H]1NC(=O)[C@@H](Cc2ccccc2)NC(=O)[C@H](CCCCN)NC(=O)[C@@H](NC(=O)[C@H](CCCCN)NC(=O)[C@@H](N)[C@@H](C)O)CCNC(=O)[C@H]([C@@H](C)O)NC(=O)[C@H](CCCCN)NC(=O)[C@H](CCCCN)NC1=O

IC50 (Escherichia coli [5]; Escherichia coli): 8 µM
Compound: CC(C)C[C@@H]1NC(=O)[C@@H](Cc2ccccc2)NC(=O)[C@H](CCN)NC(=O)[C@@H](NC(=O)[C@H](CCN)NC(=O)[C@@H](N)[C@@H](C)O)CCCCNC(=O)[C@H]([C@@H](C)O)NC(=O)[C@H](CCN)NC(=O)[C@H](CCN)NC1=O
